One series relates to Candida albicans. Description: Anti-fungal activity against Candida albicans ATCC 90028 after 48 hrs by broth microdilution method. The series is classed as functional. Particulars: ATCC 90028, 48 h. Summed up: (§1)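 CLSI broth microdilution in RPMI 1640 (with glutamine, without bicarbonate) buffered to pH 7.0 with MOPS. Inoculum was prepared from 24 h Sabouraud dextrose agar subcultures, final 0.5 to 2.5 10^3 cfu/mL. Twofold dilutions were made from DMSO stocks. Incubated 35 °C for 48 h. MIC was the lowest concentration with no visible growth; for the fluconazole reference, MIC was taken at about 80% growth inhibition versus control.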
(Dilution methods test growth across graded concentrations, often in twofold steps.)

The test system of another series is Pichia kudriavzevii. Description: Anti-fungal activity against Candida krusei ATCC 6258 after 48 hrs by broth microdilution method. Particulars: ATCC 6258, 48 h. The series is classed as functional. Summed up:
as §1

For a further series, the system named is Candida parapsilosis. The series can be described thus: Anti-fungal activity against Candida parapsilosis ATCC 90018 after 48 hrs by broth microdilution method. It is filed as functional. Conditions: Lodderomyces parapsilosis, ATCC 90018, 48 h. Summed up:
as §1

Another series relates to Staphylococcus aureus. Description: Antibacterial activity against Staphylococcus aureus ATCC 29213 after 18 to 24 hrs by broth microdilution method. It is filed as functional. In a few lines: (§2)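 CLSI broth microdilution in Mueller Hinton broth, with inoculum from 24 h Mueller Hinton agar subcultures, final about 5 10^5 cfu/mL. Compounds were dissolved in DMSO and tested as twofold dilutions in wells. Plates were incubated at 35 °C for 18–24 h. MIC was read as the lowest concentration completely inhibiting visible growth. Ciprofloxacin was the reference.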

Another series has as its system Enterococcus faecalis. The series can be described thus: Antibacterial activity against Enterococcus faecalis ATCC 29212 after 18 to 24 hrs by broth microdilution method. It is filed as functional. Summed up:
as §2

The next series has as its system Escherichia coli. The series can be described thus: Antibacterial activity against Escherichia coli ATCC 25922 after 18 to 24 hrs by broth microdilution method. The series is classed as functional. In a few lines:
as §2

A further series has as its system Pseudomonas aeruginosa. The series can be described thus: Antibacterial activity against Pseudomonas aeruginosa ATCC 27853 after 18 to 24 hrs by broth microdilution method. It is filed as functional. In a few lines:
as §2

The test system of another series is Nakaseomyces glabratus. The series can be described thus: Anti-fungal activity against drug-resistant Candida glabrata after 48 hrs by broth microdilution method. It is filed as functional. Summed up:
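Clinical resistant C. glabrata isolate, stored frozen in glycerol and subcultured twice on Sabouraud dextrose agar. CLSI broth microdilution in RPMI 1640 (glutamine, no bicarbonate) buffered to pH 7.0 with MOPS. Inoculum from 24 h subcultures, final 0.5 to 2.5 x10^3 cfu/mL. DMSO-dissolved compounds in twofold dilutions, 35 C for 48 h. MIC is the lowest concentration giving complete visual growth inhibition; fluconazole reference read at about 80% inhibition.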

Series [1] is described as follows: Cytotoxicity against human U937 cells assessed as cell viability at 10 to 100 ug/ml after 48 hrs by MTT assay relative to control. Conditions: read-out: Activity. The series is classed as cell-based, U-937. Summed up:
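U937 human monocytic cells, 4 10^3 per well in RPMI-1640 with 10% FBS, L-glutamine, penicillin and streptomycin, at 37 °C and 5% CO2. Compounds in DMSO were added at five final concentrations for 48 h, in triplicate. MTT was added for 4 h, formazan was dissolved overnight in SDS/23% DMF, and OD was read at 570 nm. Results are % reduction in viable cells versus control.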

≈ marks a conversion by molar mass, not a printed value. A value given as a limit tells only on which side of the number the result lay.

The term MIC denotes the smallest concentration in the dilution series that meets the test's criterion for growth inhibition. High values mean a less susceptible organism, low ones a more susceptible organism. Turning to `CCCC(=O)OC(Cn1ccnc1)c1ccccc1.Cl` (stereo unspecified), the minimum inhibitory concentration (MIC) in the series on Candida albicans amounted to 64 µg/mL; in the series on Pichia kudriavzevii, 32 µg/mL; against Candida parapsilosis, 16 µg/mL; against Staphylococcus aureus, 512 µg/mL; in the series on Enterococcus faecalis, 128 µg/mL; in the series on Escherichia coli, 512 µg/mL. In the series with Pseudomonas aeruginosa, this compound gave a minimal inhibitory concentration (MIC) of 256 µg/mL.

Regarding `CCCCC(=O)OC(Cn1ccnc1)c1ccccc1.Cl` (stereo unspecified), the MIC in the series on Candida albicans worked out at 8 µg/mL; with Pichia kudriavzevii, 32 µg/mL; in the series with Candida parapsilosis, 8 µg/mL; in the series with Nakaseomyces glabratus it was 32 µg/mL; against Staphylococcus aureus, 256 µg/mL; in the series on Enterococcus faecalis, 128 µg/mL. Further, the MIC against Escherichia coli was 512 µg/mL; against Pseudomonas aeruginosa it was 256 µg/mL.

With `Cl.O=C(OC(Cn1ccnc1)c1ccccc1)C1CCCCC1` (stereo unspecified), the MIC was found to be 16 µg/mL against Candida albicans; 128 µg/mL against Pichia kudriavzevii; 16 µg/mL against Candida parapsilosis; 64 µg/mL in the series with Staphylococcus aureus; 32 µg/mL in the series with Enterococcus faecalis; 512 µg/mL in the series on Escherichia coli. The MIC with Pseudomonas aeruginosa worked out at 256 µg/mL.

On to `Cl.O=C(OC(Cn1ccnc1)c1ccccc1)c1ccccc1` (stereo unspecified), for which the MIC in the series on Candida albicans is 32 µg/mL; against Pichia kudriavzevii, 64 µg/mL; in the series on Candida parapsilosis, 32 µg/mL; in the series on Nakaseomyces glabratus it was more than 32 µg/mL; in the series with Staphylococcus aureus, 64 µg/mL; against Enterococcus faecalis, 64 µg/mL. Further, the minimum inhibitory concentration (MIC) in the series on Escherichia coli and in the series on Pseudomonas aeruginosa was 256 µg/mL in each case.

As to `Cl.O=C(OC(Cn1ccnc1)c1ccc(Cl)cc1)c1ccccc1` (stereo unspecified), the MIC amounted to 4 µg/mL in the series with Candida albicans; 32 µg/mL against Pichia kudriavzevii; 2 µg/mL against Candida parapsilosis; 16 µg/mL against Nakaseomyces glabratus; 128 µg/mL against Staphylococcus aureus; 512 µg/mL against Enterococcus faecalis. Further, the MIC worked out at 512 µg/mL in the series with Escherichia coli and 256 µg/mL against Pseudomonas aeruginosa. Besides, the viability at 48 h in [1] fell in the range of 70 to 80%.

Regarding `Cl.O=C(/C=C/c1ccccc1)OC(Cn1ccnc1)c1ccc(Cl)cc1` (stereo unspecified), the MIC against Candida albicans is 4 µg/mL; against Pichia kudriavzevii, 16 µg/mL; against Candida parapsilosis, 2 µg/mL; in the series with Nakaseomyces glabratus, 2 µg/mL; with Staphylococcus aureus it was 1020 µg/mL; in the series with Enterococcus faecalis, 256 µg/mL. Besides, the MIC was 512 µg/mL in the series with Escherichia coli and 256 µg/mL in the series on Pseudomonas aeruginosa. In series [1], the viability at 48 h lay within 70 to 80%.

With `Cl.O=C(CCCc1ccccc1)OC(Cn1ccnc1)c1ccc(Cl)cc1` (stereo unspecified), the minimum inhibitory concentration (MIC) against Candida albicans was determined as 2 µg/mL; against Pichia kudriavzevii, 8 µg/mL; against Candida parapsilosis, 2 µg/mL; in the series with Nakaseomyces glabratus, 8 µg/mL; in the series on Staphylococcus aureus, 128 µg/mL; with Enterococcus faecalis, 128 µg/mL. The minimum inhibitory concentration (MIC) in the series on Escherichia coli and in the series with Pseudomonas aeruginosa was 512 µg/mL in each case. Besides, the viability at 48 h in series [1] was in the range of 70 to 80%.

For the compound `CC(C)CC(=O)OC(Cn1ccnc1)c1ccccc1.Cl` (stereo unspecified), the minimal inhibitory concentration (MIC) in the series on Candida albicans was 2 µg/mL; with Pichia kudriavzevii it was 32 µg/mL; in the series with Candida parapsilosis, 2 µg/mL; against Nakaseomyces glabratus it was more than 32 µg/mL; against Staphylococcus aureus, 256 µg/mL; against Enterococcus faecalis, 128 µg/mL. In addition, the MIC in the series with Escherichia coli stood at 512 µg/mL; against Pseudomonas aeruginosa it was 256 µg/mL.

On to `CC(=O)OC(Cn1ccnc1)c1ccc(Cl)cc1.Cl` (stereo unspecified), for which the MIC in the series with Candida albicans turned out to be 64 µg/mL; in the series with Pichia kudriavzevii it was 32 µg/mL; in the series with Candida parapsilosis, 8 µg/mL; in the series with Staphylococcus aureus, 256 µg/mL; in the series on Enterococcus faecalis, 256 µg/mL; with Escherichia coli, 512 µg/mL. Further, in the series on Pseudomonas aeruginosa, 256 µg/mL was the least that counted as inhibitory (MIC).

For `CCCC(CCC)C(=O)OC(Cn1ccnc1)c1ccccc1.Cl` (stereo unspecified), the MIC with Candida albicans is 32 µg/mL; in the series on Pichia kudriavzevii it was 32 µg/mL; in the series with Candida parapsilosis, 32 µg/mL; against Nakaseomyces glabratus it was more than 32 µg/mL; against Staphylococcus aureus, 16 µg/mL; against Enterococcus faecalis, 32 µg/mL. Also, the MIC with Escherichia coli stood at 512 µg/mL; against Pseudomonas aeruginosa, 256 µg/mL.

In the case of `Cl.O=C(CCCc1ccccc1)OC(Cn1ccnc1)c1ccccc1` (stereo unspecified), the MIC was 4 µg/mL against Candida albicans; 32 µg/mL in the series on Pichia kudriavzevii; 4 µg/mL against Candida parapsilosis; more than 32 µg/mL against Nakaseomyces glabratus; 8 µg/mL in the series with Staphylococcus aureus; 128 µg/mL with Enterococcus faecalis. The minimum inhibitory concentration (MIC) came to 1020 µg/mL in the series on Escherichia coli and 256 µg/mL in the series on Pseudomonas aeruginosa.

In the case of `O=C(O)c1cn(C2CC2)c2cc(N3CCNCC3)c(F)cc2c1=O` [CIPROFLOXACIN], the minimal inhibitory concentration (MIC) against Staphylococcus aureus was found to be 0.5 µg/mL (≈ 1.51 µM); with Enterococcus faecalis it was 1.5 µg/mL (≈ 4.53 µM); with Escherichia coli, 0.005 µg/mL (≈ 0.0151 µM); against Pseudomonas aeruginosa, 1.5 µg/mL (≈ 4.53 µM).

For the compound `OC(Cn1cncn1)(Cn1cncn1)c1ccc(F)cc1F` [FLUCONAZOLE], the MIC in the series on Candida albicans came to 0.25 µg/mL (≈ 0.816 µM); in the series with Pichia kudriavzevii, 16 µg/mL (≈ 52.2 µM); with Candida parapsilosis, 0.25 µg/mL (≈ 0.816 µM); against Nakaseomyces glabratus, 32 µg/mL (≈ 104 µM).

Values taken from ChEMBL document CHEMBL4049392, “New azole derivatives showing antimicrobial effects and their mechanism of antifungal activity by molecular modeling studies” (Eur J Med Chem, 2017).
